This note sets out measurements from PubChem BioAssay AID504382 (The Scripps Research Institute Molecular Screening Center, 2011).

Out of some 2,500 compounds screened, about 460 (18%) were called active. Not all results are given here. Values without a mark were called inactive.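 The calls were made as follows: active = mean activation above a cutoff of low control average plus 3 SD from the earlier screen (cut at about 12% in these data); inactive = the rest.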

The assay in a line: compound fluorescence interference without thin filaments, confirmation, artefact control for cardiac RTF calcium sensitizer project, biochemical (AID 504382). As to conditions: IANBD fluorescence interference counterscreen, buffer, EC20 Ca2+; at 7.2 µM; active compounds read high; scaled: EC20 calcium 0, EC100 calcium 100. In outline: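 Medium: MOPS buffer, 190 mM, with KCl, MgCl2, EGTA, NTA, DTT, pH 7.20; Dosing: one dose of 7.2 µM, 0.7% DMSO; Probe or stimulus: calcium at EC20 level, 0.472 mM final; Incubation: 15 min, 25 °C; Evaluation: compound fluorescence interference relative to control well signal range; Signal: fluorescence, 480/540 nm.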
Background: A counterscreen serves to expose hits that act by an unwanted route or on another target.
`CCOC(=O)/C(C#N)=C\C=C1C=CN(C)C=C1`: the fluorescence artifact activation is 0.04%.
For the compound `CC1CCCCN1C(=O)Cn1nnc(-c2cccnc2)n1` (stereo unspecified), the fluorescence artifact activation was 1.03%.
In the case of `O=C(NCC1CCCO1)c1c(O)nc2sccn2c1=O` (stereo unspecified), the fluorescence artifact activation is 1.06%.
With `O=C(c1ccccc1)c1ccccc1C(=O)c1ccccc1` the figure was 0.23%.
With `Cc1ccc(-n2nc(C)c(=O)c(-c3ccccc3)c2NC(=O)c2cccs2)cc1` the figure was 1.25%.
In the case of `COc1ccccc1C(=O)n1nc(-c2ccccc2)nc1N`, the fluorescence artifact activation is -0.09%.
With `COc1ccc(/C=C2\CC/C(=C\c3ccc(OC)cc3OC)C2=O)c(OC)c1`, the fluorescence artifact activation was 9.84%.
With `O=C(C1CCN(Cc2ccc(OCc3ccccc3)cc2)CC1)N1CCCC1` the figure was 0.13%; with `COc1cccc(OCCCn2cc(/C=C3/C(=N)N4C=C(C)SC4=NC3=O)c3ccccc32)c1`, 0.05%; with `CCC(Oc1cc(Cl)ccc1Cl)C(=O)NNC(=O)CCC(=O)O` (stereo unspecified), 0.03%.
With `N#Cc1c(NC(=O)C2CC=CCC2C(=O)O)sc2c1CCCCCC2` (stereo unspecified) the figure was 0.67%; with `COc1ccc(/C=C/c2nc3sc4c(c3c(=O)o2)CCC4)cc1`, 121% (active); with `O=C(CCN1C(=O)/C(=C/c2cccs2)SC1=S)NNC(=O)c1cccc(O)c1`, -0.08%.
The same measure for `Cn1c2c(c(=O)n(C)c1=O)C(C(F)(F)F)(C(F)(F)F)N=C(CCC1CCCCC1)N2`: 0.01%; for `CC1(C(=O)Nc2nnc(SCc3ccccc3)s2)Cc2ccccc2C(=O)O1` (stereo unspecified): 4.5%.
In the case of `COc1ccc(C(=O)c2sc3nc(-c4ccccc4)ccc3c2N)cc1`, the fluorescence artifact activation was 21.8% (active).
The same measure for `CCn1c(SCC(=O)c2ccc(Cl)cc2)nnc1C(C)C`: 2.06%; for `O=C(NC(NC(=S)Nc1ccccc1C(=O)O)C(Cl)(Cl)Cl)c1ccco1` (stereo unspecified): 0%.
Regarding `COc1ccccc1N1C(=O)C2C(C(=O)c3ccccc3)=NN(c3ccccc3)C2C1=O` (stereo unspecified), the fluorescence artifact activation was 1.87%.
With `COCCN1C(=O)N[C@@H](c2cccc(C(F)(F)F)c2)C(C(=O)OC)=C1C`, the fluorescence artifact activation was 13.5% (active).
With `CC(=O)c1cc(NC(=O)c2ccccc2)c(=O)oc1/C=C/N(C)C` the figure was 0.09%.
Regarding `Cc1c(CN2CCCC(C)C2)c(O)n(CCO)c(=O)c1C#N` (stereo unspecified), the fluorescence artifact activation is 1.74%.
Take `NS(=O)(=O)c1ccc(NC(=O)COc2ccc(C(=O)c3ccc(F)cc3)cc2)cc1`: the fluorescence artifact activation is 545% (active).
The same measure for `O=c1[nH]c2ccccc2nc1/C=C(\O)c1cccs1`: 1.76%.
With `Cc1cccc(/C=C2/SC(=O)N(Cc3ccccc3)C2=O)n1` the figure was 15.4% (active).
For the compound `Cc1cc(NC(=O)CCC(=O)N(CCC(C)C)C(C(=O)NC2CCCC2)c2cccnc2)no1` (stereo unspecified), the fluorescence artifact activation is 0%.
With `COc1ccc(C(=O)c2sc3nc(C)cc(-c4cccs4)c3c2N)cc1OC` the figure was 0.66%; with `C=CCn1cc(/C=C/c2cc[n+](C)cc2)c2ccccc21`, 0.14%.
On to `CC(C)(C)c1cc(NC(=O)c2cccc(S(=O)(=O)N3CCOCC3)c2)no1`, for which the fluorescence artifact activation is 7.6%.
With `Cc1ccc2c(c1)[C@H]1[C@H](CO2)[C@H](c2ccccc2)[C@]2(C)C(=O)N(Cc3ccc(F)cc3)CC(=O)N12` the figure was 0.19%.
With `O=C(N/N=C/c1c(O)n(-c2ccc(Cl)cn2)c(=O)c2ccccc12)c1ccncc1` the figure was 0.02%; with `C[C@H](CO)N1C[C@H](C)[C@@H](CN(C)Cc2ccc(Oc3ccccc3)cc2)Oc2c(NC(=O)C3CC3)cccc2C1=O`, 20.1% (active).
Regarding `Cn1cc(/C=C2\SC(=S)N(N3CCOCC3)C2=O)c2ccccc21`, the fluorescence artifact activation was 0.4%.
With `CC(=O)Nc1cc(C(=O)NCc2ccco2)ccc1Sc1ccc(F)cc1` the figure was 18.1% (active).
For `COC(=O)c1sccc1NC(=O)CSCC(=O)O`, the fluorescence artifact activation is 0.05%.
Consider `CN(C)c1ccc(/C=N/NC(=O)c2cnc3ccccc3c2)cc1`, for which the fluorescence artifact activation was 0.02%.
Regarding `Cc1cc(C=C2C(=O)c3ccccc3C2=O)c(C)n1-c1ccc(Cl)cc1`, the fluorescence artifact activation was -0.07%.
With `COc1ccccc1-c1nnc(SCc2nc3ccccc3s2)n1C` the figure was 7.19%.
With `Cc1ccc(C(=O)N2C(=O)C(c3ccccc3)Oc3ccccc32)cc1` (stereo unspecified) the figure was 0.42%.
With `CN(C)/C=C1\SC(=S)N(c2ccc(Br)cc2)C1=O` the figure was 43.8% (active); with `CN(C)C(=O)CN1C(=O)C2CCCCN2C(=O)c2ccccc21` (stereo unspecified), 0.04%.
Take `COc1ccc(OC)c(-n2nnnc2SCC(=O)NCCc2ccccc2)c1`: the fluorescence artifact activation was 3.03%.
As for `COc1cc(C(=O)Oc2ccccc2/C=N/NC(=O)c2ccc(Cl)cc2)cc(OC)c1OC`, the fluorescence artifact activation was 11.5%.
In the case of `COc1ccccc1C(=O)NN(C)C1=NS(=O)(=O)c2ccccc21`, the fluorescence artifact activation is 0.12%.
With `O=C(Nc1ccc(S(=O)(=O)Nc2ncccn2)cc1)C1CC(=O)N(c2ccccc2)C1` (stereo unspecified), the fluorescence artifact activation was -0.09%.
The same measure for `CC(=O)c1ccc(NC(=O)CN2C(=O)/C(=C/C=C/c3ccccc3)SC2=S)cc1`: 0.03%.
With `COc1ccc(C2=NN(C(=O)COC(=O)c3ccc(NC(=O)CC#N)cc3)C(c3ccco3)C2)cc1` (stereo unspecified) the figure was 2.58%.
With `O=C(NCCCN1CCOCC1)C(=O)NCc1ccco1` the figure was 0.11%; with `O=C(N/N=C/c1ccccc1OC(=O)c1ccc2c(c1)OCO2)c1cccc(F)c1`, 17.8% (active); with `CCN1/C(=C/C=C/c2oc3ccc(-c4ccccc4)cc3[n+]2CC)Oc2ccc(-c3ccccc3)cc21`, -0.02%.
Consider `CCN(CC)c1ccc2c(c1)oc(=O)c1c(Cl)cc(=O)oc12`, for which the fluorescence artifact activation is 21.4% (active).
With `O=C1CCC/C(=N/NC(=O)c2sc3ccccc3c2Cl)C1` the figure was 0.36%; with `CC(C)N1CC=C2C(C#N)=C(N)C(C#N)(C#N)C(c3ccccc3)C2C1` (stereo unspecified), 0.48%.
Consider `Cc1cccc(C)c1OCC(C)N` (stereo unspecified), for which the fluorescence artifact activation is 4.83%.
The same measure for `CCC(/C=C1\Oc2ccc(OC)cc2N1C)=C\c1sc2ccccc2[n+]1CCCS(=O)(=O)[O-]`: 4.9%; for `Cc1cccc(NC(=O)CSc2nnc(CSc3nc(C)cc(C)n3)n2Cc2ccco2)c1`: 1.92%; for `CCOC(=O)CSc1nc2c(c(=O)n(C)c(=O)n2C)n1Cc1ccccc1F`: 502% (active).
As to `COc1cc(/C=C2\Oc3cc(O)ccc3C2=O)ccc1O`, the fluorescence artifact activation is 0.16%.
For `O=C(Cn1c2[n+](c3ccc(C(F)(F)F)cc31)CCCCC2)Nc1ccccc1`, the fluorescence artifact activation was 0.33%.
The same measure for `COCCCn1c(=O)/c(=C\c2cccc(OC)c2OC)s/c1=C(/C#N)C(=O)Nc1ccc(C(=O)O)cc1`: 2.82%; for `CCN(CC)c1ccc(/C=C(/C#N)c2nc3ccccc3[nH]2)c(OC(C)C)c1`: 41.8% (active).
